Screens: PubChem BioAssay, The Scripps Research Institute Molecular Screening Center
Hits are enriched below; roughly 4.5% of the tested compounds scored in any of these assays.
GPR7 antagonist: human neuropeptides B/W receptor 1 antagonism; P48145; GPR7-expressing cells, fluorescence antagonist assay; inhibition, % at 4.4 µM; 1.1% of 290,000 active; AID 1861; in the data active = inhibition above about 16%, passing the limit was not always enough;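 also: cells stimulated with the agonist NPW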
Target sequence (P48145 whole entry, looked up): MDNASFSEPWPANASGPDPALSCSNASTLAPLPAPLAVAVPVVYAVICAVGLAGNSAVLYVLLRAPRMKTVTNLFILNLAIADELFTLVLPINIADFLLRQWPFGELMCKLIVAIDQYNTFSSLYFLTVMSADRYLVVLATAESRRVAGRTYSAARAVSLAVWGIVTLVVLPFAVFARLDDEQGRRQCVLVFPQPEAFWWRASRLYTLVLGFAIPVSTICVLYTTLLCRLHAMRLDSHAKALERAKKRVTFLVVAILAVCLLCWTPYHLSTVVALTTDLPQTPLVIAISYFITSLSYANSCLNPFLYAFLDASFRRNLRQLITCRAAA
OX1R antag-1: human HCRTR1 antagonism; O43613; CHO/OX1R cells, Fluo-8 calcium fluorescence, orexin A; inhibition, % at 5 µM; 0.43% of 330,000 active;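 active = inhibition above its plate's threshold, mean inhibition of all tested compounds on the plate plus 3 SD, cut at about 37% in these data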
TAAR1 antagonist: antagonists of human TAAR1; Q96RJ0; CHO RD-HGA16 TAAR1, Fluo-8 calcium fluorescence, antagonist; inhibition, % at 3 µM; 1.5% of 360,000 active; AID 624466;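 active = inhibition above a per-plate cutoff, the mean inhibition of test compounds on that plate plus 3 SD, cut at about 49% in these data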
Target sequence (Q96RJ0 whole entry, looked up): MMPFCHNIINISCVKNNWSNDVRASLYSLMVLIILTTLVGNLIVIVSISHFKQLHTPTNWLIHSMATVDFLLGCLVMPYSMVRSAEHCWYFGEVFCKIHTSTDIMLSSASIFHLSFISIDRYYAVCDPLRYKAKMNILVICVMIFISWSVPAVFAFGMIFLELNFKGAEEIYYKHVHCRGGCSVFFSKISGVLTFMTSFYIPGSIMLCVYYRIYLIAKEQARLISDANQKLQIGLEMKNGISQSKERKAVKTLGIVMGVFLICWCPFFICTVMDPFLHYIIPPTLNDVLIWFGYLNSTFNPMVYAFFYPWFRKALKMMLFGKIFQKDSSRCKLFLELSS
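Material: RD-HGA16 CHO cells with stable hTAAR1 and Gα16; Dosing: single nominal final test compound concentration of 3 µM; Schedule: seeding 17-24 h prior, 75-min 37 °C, 30-min RT dye loading; Detection: kinetic Fluo-8 calcium fluorescence measurement; Measure: % inhibition from peak post-agonist over basal fluorescence ratio; Benchmarks: vehicle and agonist controls.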
CHO parental Ca: counter-screen for OX1R antagonists: effect in parental CHO cells. inhibition, % at 5.6 µM. 0.63% of 330,000 active. parental CHO-K1, ATP-induced calcium, Fluo-8 fluorescence;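 active = inhibition above that plate's mean sample inhibition plus 3 SD, cut at about 26% in these data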
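Measured by: calcium-sensitive Fluo-8 fluorescence / Test system: CHO parental line / Controls: ATP-challenged DMSO wells low, unchallenged DMSO wells high / Measure: % inhibition / Compound: single nominal dose of 5.6 µM per compound / Replicates: single well per compound, no replicates / Reagent: ATP as calcium-mobilizing challenge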
OX1R antag-2: antagonists of human orexin 1 receptor (OX1R). O43613. OX1R-expressing cells, FRET antagonist read-out. inhibition, % at 6.6 µM. 1.8% of 330,000 active. AID 485270; in the data active = inhibition mostly above about 38%, no sharp cut-off; inactive = mostly below about 40%
TAAR1 ag: human TAAR1 agonism. Q96RJ0. CHO RD-HGA16 TAAR1, Fluo-8 calcium fluorescence; vehicle wells 0%, saturating PEA agonist 100%. activation, % at 3 µM. 0.99% of 360,000 active;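 active = activation above the mean activation of all test compounds in the run plus 3 SD, cut at about 38% in these data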
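Benchmarks: low control DMSO, high control PEA (EC100); System: CHO RD-HGA16 cells carrying human TAAR1 plus Gα16; Detection: Fluo-8 fluorescence, 5 s baseline then 140 s kinetic read; Schedule: 17-24 h plating, Fluo-8 75 min 37 °C, 30 min RT; Read-out basis: % activation from peak over basal fluorescence ratio, DMSO-to-PEA scaled.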
nonsel antag count: nonselective antagonist in TAAR1 antagonist counter-screen | 77% of 2,400 active | counterscreen cell line, calcium fluorescence, antagonist mode | inhibition, % at 3 µM | AID 651780 | shares compounds with TAAR1 antagonist; in the data active = inhibition above about 22%;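 also: CHO-Ga16 host cells stimulated with ATP at an EC80 level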
TAAR1 ant conf: human TAAR1 antagonism, confirmed. shares compounds with TAAR1 antagonist. TAAR1-expressing cells, fluorescence antagonist read-out. 40% of 2,400 active. inhibition, % at 3 µM; in the data active = inhibition above about 49%;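 also: CHO-Ga16 host cells challenged with agonist PEA near its EC80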
Ga16 ag counter: nonselective Ga16 agonist in TAAR1 antagonist counter-screen. shares compounds with TAAR1 antagonist. Ga16-expressing cells, calcium fluorescence, agonist counterscreen. activation, % at 3 µM. 18% of 2,400 active. AID 651953; in the data active = activation above about 12%
TAAR1 ag counter: activates human TAAR1 in antagonist counter-screen | shares compounds with TAAR1 antagonist | hTAAR1 cell line, fluorescence activation, agonist mode | activation, % at 3 µM | 2% of 2,400 active | AID 651955; in the data active = activation above about 37%;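 also: CHO cells stably expressing TAAR1 with calcium dye readout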
Hits are given with their value.

Results for Cc1cccc(C)c1-c1ccc(CN2C(CC(C)C)C(=O)N(Cc3cn(CCO)nn3)CCS2(=O)=O)cc1 (stereo not drawn) ?
TAAR1 antagonist: 90; TAAR1 ag: inactive; nonsel antag count: 53; TAAR1 ant conf: 67; Ga16 ag counter: 21; TAAR1 ag counter: inactive

Results for CC(C)(C)NC(=O)C(c1ccc(-c2ccccc2)cc1)N(C[C@H]1CC[C@@H]([C@@H]2CC[C@H](CO)O2)O1)C(=O)c1ccc(C(C)(C)C)cc1 (stereo partly drawn) ?
OX1R antag-1: inactive; TAAR1 antagonist: inactive; CHO parental Ca: inactive; OX1R antag-2: inactive; TAAR1 ag: inactive

What do the screens show for `C[C@H](NC(=O)c1nc[nH]c1C(=O)N[C@@H](C)C(=O)OCc1ccccc1)C(=O)OCc1ccccc1`?
GPR7 antagonist: inactive; OX1R antag-1: inactive; TAAR1 antagonist: 58; CHO parental Ca: inactive; OX1R antag-2: inactive; TAAR1 ag: inactive; nonsel antag count: inactive; TAAR1 ant conf: inactive; Ga16 ag counter: inactive; TAAR1 ag counter: inactive

What do the screens show for `COc1ccc(OC)c(CN2CCCC(C(=O)N3CCCCC3)C2)c1` (stereo not drawn)?
GPR7 antagonist: inactive; OX1R antag-1: inactive; TAAR1 antagonist: 106.2; CHO parental Ca: inactive; OX1R antag-2: inactive; TAAR1 ag: inactive; nonsel antag count: inactive; TAAR1 ant conf: inactive; Ga16 ag counter: inactive; TAAR1 ag counter: inactive

What do the screens show for `COc1ccc(C(=O)OCC2CC(c3ccccc3)=NO2)cc1OC` (stereo not drawn)?
GPR7 antagonist: inactive; OX1R antag-1: inactive; TAAR1 antagonist: inactive; CHO parental Ca: inactive; OX1R antag-2: inactive; TAAR1 ag: inactive

How did COC(=O)C1=C(C)N(C)C(=NCc2ccc(OC)cc2)NC1c1cccc(Cl)c1 (stereo not drawn) do in these assays?
TAAR1 antagonist: inactive; TAAR1 ag: inactive

Results for CC1CCCC(NC(=O)Cn2cc(Br)ccc2=O)C1C (stereo not drawn) ?
OX1R antag-1: inactive; TAAR1 antagonist: inactive; CHO parental Ca: inactive; OX1R antag-2: inactive; TAAR1 ag: inactive

How did CCN(CC(=O)Nc1cc(S(=O)(=O)N2CCCCC2)ccc1Cl)Cc1ccccc1 do in these assays?
OX1R antag-1: inactive; TAAR1 antagonist: inactive; CHO parental Ca: inactive; OX1R antag-2: inactive; TAAR1 ag: inactive

What do the screens show for `CC(=O)c1ccc(NC(=O)c2ccc(CSc3ccccc3)o2)cc1`?
GPR7 antagonist: inactive; OX1R antag-1: inactive; TAAR1 antagonist: 95.4; CHO parental Ca: inactive; OX1R antag-2: inactive; TAAR1 ag: inactive; nonsel antag count: 28.1; TAAR1 ant conf: 79.7; Ga16 ag counter: inactive; TAAR1 ag counter: inactive

How did COc1ccc(NC(=O)[C@@H]2CC=C[C@@H]3CCN(Cc4ccccc4)C(=O)[C@@H]32)cc1 do in these assays?
OX1R antag-1: inactive; TAAR1 antagonist: inactive; CHO parental Ca: inactive; OX1R antag-2: inactive; TAAR1 ag: inactive

How did C[C@H](O)[C@@H]1C(=O)N2CCc3c([nH]c4cccc(-c5ccccc5)c34)[C@@H]2C[C@@H]1N(C)C(=O)Nc1ccccc1 do in these assays?
TAAR1 antagonist: inactive; TAAR1 ag: inactive

What do the screens show for `NC(=O)C1CCN(C(=O)c2cc(-c3ccc(Cl)cc3)nc3ccccc23)CC1`?
OX1R antag-1: inactive; TAAR1 antagonist: 54; CHO parental Ca: inactive; OX1R antag-2: inactive; TAAR1 ag: inactive; nonsel antag count: 23; TAAR1 ant conf: inactive; Ga16 ag counter: inactive; TAAR1 ag counter: inactive

What do the screens show for `COc1cccc(-c2cnc3c(NC(C)=O)cc(-c4ccsc4)cn23)c1`?
TAAR1 antagonist: 73; TAAR1 ag: inactive; nonsel antag count: 41; TAAR1 ant conf: 66; Ga16 ag counter: 13; TAAR1 ag counter: inactive

Results for CC[C@@H](C)[C@@H](C(=O)N1CCN(C(=O)OC(C)(C)C)CC1)n1cc(CCCCNC(=O)OC(C)(C)C)nn1 ?
GPR7 antagonist: inactive; OX1R antag-1: inactive; TAAR1 antagonist: 68.9; CHO parental Ca: inactive; OX1R antag-2: inactive; TAAR1 ag: inactive; nonsel antag count: 42.1; TAAR1 ant conf: 61.1; Ga16 ag counter: 12.8; TAAR1 ag counter: inactive

Results for COc1ccc2no[n+]([O-])c2c1 ?
GPR7 antagonist: inactive; OX1R antag-1: inactive; CHO parental Ca: inactive; OX1R antag-2: inactive

How did COC(=O)c1ccc(OCC(=O)Nc2ccccc2C(=O)NC2CC2)cc1 do in these assays?
OX1R antag-1: inactive; TAAR1 antagonist: 62.5; CHO parental Ca: inactive; OX1R antag-2: inactive; TAAR1 ag: inactive; nonsel antag count: 30.2; TAAR1 ant conf: inactive; Ga16 ag counter: inactive; TAAR1 ag counter: inactive

What do the screens show for `CCCc1cc(=O)[nH]c(SCc2cc(=O)oc3cc(C)c(C(C)C)cc23)n1`?
GPR7 antagonist: inactive; OX1R antag-1: inactive; TAAR1 antagonist: 103; CHO parental Ca: inactive; OX1R antag-2: inactive; TAAR1 ag: inactive; nonsel antag count: inactive; TAAR1 ant conf: inactive; Ga16 ag counter: inactive; TAAR1 ag counter: inactive

How did CCCN1C(=O)c2cc(C(=O)Nc3ccccc3OC)ccc2C1Nc1ccccc1OC (stereo not drawn) do in these assays?
GPR7 antagonist: inactive; OX1R antag-1: inactive; TAAR1 antagonist: 60; CHO parental Ca: inactive; OX1R antag-2: inactive; TAAR1 ag: inactive; nonsel antag count: 29; TAAR1 ant conf: inactive; Ga16 ag counter: inactive; TAAR1 ag counter: inactive

Results for COc1ccc(C(=O)COC(=O)C(CCCCN2C(=O)C3C4C=CC(C4)C3C2=O)N2C(=O)C3C4C=CC(C4)C3C2=O)cc1 (stereo not drawn) ?
GPR7 antagonist: inactive; OX1R antag-1: inactive; TAAR1 antagonist: 59; CHO parental Ca: inactive; OX1R antag-2: inactive; TAAR1 ag: inactive; nonsel antag count: 33; TAAR1 ant conf: 51; Ga16 ag counter: inactive; TAAR1 ag counter: inactive

What do the screens show for `CC1CCCN(C(=O)c2ccc([N+](=O)[O-])o2)C1` (stereo not drawn)?
GPR7 antagonist: inactive; OX1R antag-1: inactive; TAAR1 antagonist: inactive; CHO parental Ca: inactive; OX1R antag-2: inactive; TAAR1 ag: inactive

How did CCCCNc1ncnc2[nH]ncc12 do in these assays?
TAAR1 antagonist: inactive; TAAR1 ag: inactive

What do the screens show for `Cc1ccc2nc(-c3cccc(SC4CCCCC4)c3)c(NCc3ccccc3)n2c1`?
OX1R antag-1: inactive; TAAR1 antagonist: 84.2; CHO parental Ca: inactive; OX1R antag-2: inactive; TAAR1 ag: inactive; nonsel antag count: 37.0; TAAR1 ant conf: 60.6; Ga16 ag counter: inactive; TAAR1 ag counter: inactive

How did NC(=O)c1ccc(N2CCCCCC2)c([N+](=O)[O-])c1 do in these assays?
GPR7 antagonist: inactive; OX1R antag-1: inactive; TAAR1 antagonist: inactive; CHO parental Ca: inactive; OX1R antag-2: inactive; TAAR1 ag: inactive
